Experiment [1] concerns THP-1. Put plainly: Increase in human THP1 cells mediated phagocytosis of apoptotic polymorphonuclear leukocytes at 1 nM after 15 mins. Format: functional, cell-based. The essentials: (§1)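 THP-1 cells differentiated with 100 nM PMA for 48 h (5 × 10^5 cells/well), pretreated 15 min at 37 °C, then co-incubated 2 h at 37 °C with 1 × 10^6 human PMNs made apoptotic by 20 h culture. Vehicle was 0.1% DMSO or ethanol. After cold PBS washes, myeloperoxidase staining; % THP-1 cells containing ≥1 PMN (≥400 cells, duplicate wells); n = 3.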

Experiment [2] relates to THP-1. The experiment is described as follows: Induction of F-actin rearrangement in human THP1 cells at 1 nM after 15 mins. Format: functional, cell-based. The essentials:
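PMA-differentiated THP-1 cells (1 × 10^6/well) on glass coverslips, exposed to stimulus at 1 nM for 15 min. Fixed in 3.8% paraformaldehyde, permeabilized with 0.1% Triton X-100, stained with 0.33 µmol/L Oregon Green-phalloidin for 30 min. F-actin localization imaged by fluorescence microscopy (×100 oil objective); three independent experiments.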

Experiment [3] relates to THP-1. Put plainly: Increase in human THP1 cells mediated phagocytosis of apoptotic polymorphonuclear leukocytes at 1 nM in presence of pan-FPR/ALXR antagonist Boc2. Format: functional, cell-based. The essentials:
(§2)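 PMA-differentiated THP-1 cells given Boc2 (100 µM), with or without stimulus, for 15 min at 37 °C. Then co-incubated 2 h with apoptotic human PMNs. Phagocytosis scored by myeloperoxidase staining as % THP-1 cells containing PMNs; mean ± SEM, n = 3, compared with no Boc2.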

Experiment [4] deals with THP-1. The experiment is described as follows: Increase in human THP1 cells adherence to laminin after 30 mins. Format: functional, cell-based. The essentials: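 THP-1 cells loaded with 1 µM BCECF-AM for 20 min at 37 °C, then resuspended at 3.3 × 10^6/mL in PBS2+ with 0.1% BSA. Cells settled 10 min on laminin-coated wells, then given agonist or vehicle for 30 min at 37 °C. Washed, lysed in NaOH/SDS, fluorescence read. Percent adherence above vehicle; three experiments, each in triplicate.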

In experiment [5] the test system is THP-1. The experiment is described as follows: Increase in human THP1 cells mediated phagocytosis of apoptotic polymorphonuclear leukocytes at 0.01 pM to 1 nM after 15 mins. Format: functional, cell-based. The essentials: as §1
For experiment [6], the system named is THP-1. Put plainly: Increase in human THP1 cells mediated phagocytosis of apoptotic polymorphonuclear leukocytes at 10 pM after 15 mins. Format: functional, cell-based. The essentials:
as §1

The subject of experiment [7] is THP-1. Put plainly: Increase in human THP1 cells mediated phagocytosis of apoptotic polymorphonuclear leukocytes at 0.1 pM to 1 nM after 15 mins. Format: functional, cell-based. The essentials: as §1
In experiment [8] the test system is THP-1. The experiment is described as follows: Increase in human THP1 cells mediated phagocytosis of apoptotic polymorphonuclear leukocytes at 1 pM in presence of pan-FPR/ALXR antagonist Boc2. Type of experiment: functional, cell-based. The essentials:
as §2

Experiment [9] has as its system THP-1. Put plainly: Increase in human THP1 cells mediated phagocytosis of apoptotic polymorphonuclear leukocytes at 0.01 pM after 15 mins. Type of experiment: functional, cell-based. The essentials:
as §1

For another experiment, the system named is Mus musculus. The experiment is described as follows: Decrease in zymosan-induced neutrophil accumulation in mouse model of peritonitis at 50 ug/kg, iv. Type of experiment: functional, organism-based. The essentials: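 Zymosan A peritonitis in mice: analogue at 0.5-50 µg/kg given intravenously (vehicle n = 15; n = 6 per dose group), followed 5 min later by i.p. zymosan A, 1 mg in 0.5 mL sterile PBS. Peritoneal lavage at 4 h with PBS/3 mM EDTA/heparin. Cells Fc-blocked, stained with PE anti-Gr-1 and counted as neutrophils (Gr-1+). Mean ± SEM versus vehicle.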

The source made the active and inactive calls. The rule behind the calls is not given here.

On to `CCCCC[C@H](O)c1ccccc1/C=C/[C@@H](O)[C@@H](O)CCCC(=O)OC`, for which the outcome in the experiment on THP-1 [1], in the experiment with THP-1 [2] and in the experiment on THP-1 [4] was Active. Also, the result in the experiment on THP-1 [3] was inactive.

On to `CCCCC[C@@H](O)c1ccccc1/C=C/[C@@H](O)[C@@H](O)CCCC(=O)O`, for which the result in the experiment with THP-1 [5] was inactive.

For `CCCCC[C@H](O)[C@H](O)/C=C/c1ccccc1[C@@H](O)CCCC(=O)OC(C)(C)C`, the result in the experiment on THP-1 [2] and with THP-1 [6] was Active.

For the compound `CCCCC[C@H](O)/C=C/C=C\C=C\C=C\[C@@H](O)[C@@H](O)CCCC(=O)O`, in the experiment with THP-1 [7], the outcome was Active. Further, the result in the experiment on THP-1 [3] was inactive.

Take `CCCCC[C@@H](O)c1ccccc1/C=C/[C@@H](O)[C@@H](O)CCCC(=O)OC`: the outcome with THP-1 [8] and in the experiment on THP-1 [9] was inactive. The outcome in the experiment on THP-1 [7], with THP-1 [2], with Mus musculus and with THP-1 [4] was Active.

For `CCCCC[C@H](O)c1ccccc1/C=C/[C@@H](O)[C@@H](O)CCCC(=O)O`, the result in the experiment on THP-1 [5] was inactive.

The record behind these values is ChEMBL document CHEMBL1138264, “Aromatic lipoxin A4 and lipoxin B4 analogues display potent biological activities” (J Med Chem, 2007).
